# From PubChem BioAssay
# ARFGAP1 inh – inhibitors of rat ARFGAP1; inhibition, % at 16.5 µM; AID 651572; Q62848; 360,000 compounds, 0.26% hits; Arfgap1-stimulated ARF1 GTP hydrolysis, GDP FP detection;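 active = inhibition above a per-plate limit, mean inhibition of low control wells plus 3 SD, cut at about 25% in these data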
# Target sequence (Q62848 1-136 limits assumed): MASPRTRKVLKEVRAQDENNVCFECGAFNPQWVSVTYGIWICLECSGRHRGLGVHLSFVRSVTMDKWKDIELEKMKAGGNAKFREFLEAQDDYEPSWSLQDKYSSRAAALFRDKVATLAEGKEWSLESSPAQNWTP
#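 Material: truncated rat Arfgap1 GAP domain; Incubation: compound-enzyme preincubation 20 min, reaction 120 min, detection 60 min, 25 °C; Read-out: percent inhibition of Arfgap1-stimulated GTP hydrolysis; Technique: FP, GDP Alexa 633 tracer displaced from anti-GDP antibody, 620/688 nm; Controls: No-Arfgap1 wells (100%) versus DMSO full-reaction wells (0%); Replication: single well per compound.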
# Rin1-Abl PPI inh – human Rin1-Abl interaction inhibition. P00519+Q13671. inhibition, % at 7.35 µM. 360,000 compounds, 0.4% hits. TR-FRET Rin1/Abl binding, biochemical; in the data active = inhibition above about 5%, passing the limit was not always enough
# ASAP1 GAP inh – blocks human ASAP1-stimulated Arf1 GTP hydrolysis | Q9ULH1 | GDP FP detection | inhibition, % at 16.5 µM | 360,000 compounds, 0.19% hits | AID 624377; in the data active = inhibition above about 25%
# GalR3 antag – blocks the human galanin receptor 3; O60755; HEK293 GalR3-CNG cAMP membrane potential fluorescence; galR3 body fused to GalR1 C-terminus; inhibition, % at 3 µM; 360,000 compounds, 0.44% hits; AID 651719;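 active = inhibition above the screen-wide average plus 3 SD, cut at about 13% in these data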;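 also: forskolin and galanin both at EC90 stimulate the cells; cAMP rise reported by CNG channel membrane potential dye signal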
# Target sequence (O60755 1-299 limits assumed): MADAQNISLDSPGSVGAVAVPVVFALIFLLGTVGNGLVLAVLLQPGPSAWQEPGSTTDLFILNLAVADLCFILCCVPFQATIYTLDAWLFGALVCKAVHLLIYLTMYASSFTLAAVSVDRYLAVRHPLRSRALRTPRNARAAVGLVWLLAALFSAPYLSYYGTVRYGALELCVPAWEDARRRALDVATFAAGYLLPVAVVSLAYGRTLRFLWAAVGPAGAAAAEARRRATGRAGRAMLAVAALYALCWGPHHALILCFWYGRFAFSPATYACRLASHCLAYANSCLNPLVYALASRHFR
# GalR3 conf – confirmation of human galanin receptor 3 antagonists; shares compounds with GalR3 antag; HEK293 GalR3 CNG cAMP biosensor, membrane potential fluorescence; galR3 fused to GalR1 carboxy tail; challenged with forskolin and galanin at EC90; inhibition, % at 3 µM; 1,600 compounds, 59% hits; AID 652245;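 active = inhibition above the primary screen's cutoff, the mean inhibition of all screened compounds plus 3 SD, cut at about 13% in these data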
# HEK-CNG parental – counter-screen for GalR3 antagonists: nonspecific agonists in parental HEK-CNG cells; 1,600 compounds, 10% hits; HEK293-CNG parental cells, cAMP membrane potential fluorescence; normalised: DMSO wells 0%, forskolin wells 100%; shares compounds with GalR3 antag; activation, % at 3 µM; in the data active = activation above about 1.3%
# Hits are given with their value; 0 = inactive; - = no result shown. Only some compounds are listed: those with a hit (about 1.2% of all), similar ones and a draw of the others.
SMILES,ARFGAP1 inh,Rin1-Abl PPI inh,ASAP1 GAP inh,GalR3 antag,GalR3 conf,HEK-CNG parental
CCCn1nc(C(=O)NNC(=O)CCCOc2ccc(OC)cc2)c2ccccc2c1=O,0,0,0,58,44,0
CCCCNc1nc2c(c(=O)n(C)c(=O)n2C)n1CCC,0,0,0,0,-,-
Cc1cc(OCC(=O)Nc2ccncc2)ccc1Cl,0,0,0,0,-,-
N#Cc1nc(N2CCCC2)nc(N2CCCC2)n1,0,0,0,98.2,111.6,0
Cc1ccc(-c2sc(C(=O)NN)c(C)c2C#N)cc1,0,0,0,27,25,0
O=C(CCC1CCCN(C(=O)c2ccccc2Cl)C1)N1CCN(c2ccccn2)CC1 (stereo not given),0,0,0,0,-,-
COc1ccc2ccccc2c1C1CC(=O)N2CN(C3CCCCC3)CSC2=C1C#N (stereo not given),0,0,0,-,-,-
Cc1cc(C(F)(F)F)n(-c2nc(C(=O)O)cs2)n1,0,0,0,0,-,-
c1ccc(CNc2nc(NCc3cccs3)nc3ccsc23)cc1,0,0,0,0,-,-
COC(=O)c1cc(S(=O)(=O)NCC2CCN(C(=O)C(=O)c3cccs3)CC2)cs1,0,-,0,0,-,-
CC(=O)N1CCc2cc(S(=O)(=O)NCCC3=CCCCC3)ccc21,0,0,0,82.0,79.9,0
Cc1[nH]c2ccccc2c1CC(=O)Nc1ccc(Nc2cccnc2)c(-c2ccc(OC(F)(F)F)cc2)c1,0,-,0,0,-,-
CCCOC(=O)CCCC[C@H]1SC[C@@H](NC(=O)OC)[C@H]1NC(=O)OC,0,0,0,13.9,0,0
CC(=O)Nc1ccc(S(=O)(=O)NCC2CCN(C(=O)C(=O)c3cc4ccccc4o3)CC2)cc1,0,-,0,0,-,-
CCCCCn1c(=O)[nH]c2cc(C(=O)N3CCN(Cc4ccc5c(c4)OCO5)CC3)ccc2c1=O,0,0,0,99,106,0
Cc1cccc(N2CCN(S(=O)(=O)c3cc(-c4cc(C)no4)ccc3C)CC2C)c1 (stereo not given),0,0,0,52,88,0
CCc1cccc2c(C(=O)CN3C(=O)NC4(CCc5ccccc54)C3=O)c[nH]c12 (stereo not given),0,0,0,0,-,-
Cc1cc(Oc2cccnc2)ccc1NC(=O)Cc1c(C)[nH]c2ccccc12,0,-,0,0,-,-
COc1ccc(/C=C/C(=O)Nc2ccccc2Cl)cc1S(=O)(=O)N1CCOCC1,0,0,0,15,0,0
COc1ccc(/C=C/C(=O)O)cc1S(=O)(=O)N1CCc2ccccc2C1,0,0,0,-,0,0
CC(C)C[C@H]1COc2cccc(F)c2S(=O)(=O)N1,0,-,0,0,-,-
CCN1C(=O)/C(=C2/Sc3ccccc3N2CC)S/C1=N\c1ncn[nH]1,0,0,0,17.8,0,0
C=CCN1CC(COCc2ccccc2)OCCS1(=O)=O (stereo not given),0,-,0,0,-,-
CN(c1ccccc1)c1ccc(/C=C(\CCC(=O)O)c2nc3ccccc3s2)cc1[N+](=O)[O-],0,0,0,0,-,-
CC(C)(C)C1=C(C#N)C(c2cc3c(cc2Br)OCO3)C(C#N)=C(N)O1 (stereo not given),0,0,0,-,0,0
SMILES,ARFGAP1 inh,Rin1-Abl PPI inh,ASAP1 GAP inh,GalR3 antag,GalR3 conf,HEK-CNG parental
NC(=O)c1ccc(N2CCN(S(=O)(=O)c3cccs3)CC2)c([N+](=O)[O-])c1,0,0,0,101.4,102.1,0
CCc1cccc(OCC(=O)Nc2ccc(C)c(S(=O)(=O)N3CCCCCC3)c2)c1,0,0,0,87,80,0
CCOC(=O)C1=C(C)NC2=C(C(=O)c3ccccc32)C1c1ccc(O)cc1 (stereo not given),0,0,0,20,0,0
COc1cccc(CN(C)C(=O)c2ccc(OCC(=O)Nc3cccc(C(F)(F)F)c3)c(OC)c2)c1,0,0,0,90,94,0
COc1cc(-c2nn3c(C4CCCCC4)nnc3s2)cc(OC)c1OC,0,0,0,18,0,0
CC(C)(C)S(=O)(=O)N1Cc2cc(CO)ccc2[C@@H]1CCO,0,-,0,0,-,-
CCOc1ccc(C2C(C(=O)c3ccc(C)o3)=C(O)C(=O)N2c2nc(C)c(C(=O)OC)s2)cc1 (stereo not given),0,0,0,13,15,0
CN(Cc1cnccn1)C(=O)C1CCC(=O)N(CCc2ccc(Cl)cc2)C1 (stereo not given),0,0,0,0,-,-
C=CCc1cccc(CNc2cnc3ccccc3c2)c1O,0,0,0,60,90,0
Cc1cc(OCC(=O)Nc2ccncc2)cc(C)c1Br,0,0,0,64.9,61.9,0
Cc1nc(N/N=C/c2cccc(F)c2)cc(N2CCOCC2)n1,0,0,0,0,-,-
Cc1nnc(SCc2nc3scc(-c4ccccc4)c3c(=O)[nH]2)s1,0,0,0,14,0,0
Cc1cc2c(=Cc3ccc(N(C)C)cc3)c3ccccc3n2[n+]1C,0,0,0,0,-,-
COCCN1Cc2cc(C(=O)OC)c3c(c2C1=O)c1ccccc1n3S(=O)(=O)c1ccc(OC)cc1,0,-,0,0,-,-
CCC1CCCCN1C(=O)c1ccc(OC)c(OC2CCN(C(C)=O)CC2)c1 (stereo not given),0,0,0,0,-,-
CCOCCCNC(=S)N1CCN(Cc2ccc3c(c2)OCO3)CC1,0,0,0,15.1,0,0
COCc1[nH]nc2c1C(c1ccc(C)cc1)NC2=O (stereo not given),0,-,0,0,-,-
COc1ccc(OC)c2sc(N3CCN(c4ccccc4)CC3)nc12,0,0,0,15.2,0,0
COc1ccc(-c2nc(C#N)c(NCc3ccc(C)cc3)o2)cc1OC,0,0,0,23,20,0
Cc1ccc(CN2CC=CS2(=O)=O)cc1,0,-,0,0,-,-
COc1ccc(CNc2nc(S(=O)(=O)c3ccccc3)c(Cl)s2)cc1OC,0,0,0,85,0,0
Cc1cc(Nc2ccc(OC(F)F)cc2)cc(=O)n1-c1ccc(OC(F)F)cc1,0,-,0,0,-,-
Cc1cc(=O)[nH]c2ccc(S(=O)(=O)NCc3ccccc3)cc12,0,0,0,57.0,27.0,0
CCOc1ccc2[nH]c(SCC(=O)OC)c([N+](=O)[O-])c2c1,0,0,0,20,17,0
O=C(Nc1ccc(S(=O)(=O)Nc2ccc(Cl)cc2)cc1)C1CCCO1 (stereo not given),0,0,0,0,-,-
C=CCn1c2ccccc2c2nnc(SCCN3CCCCC3)nc21,0,0,0,0,-,-
